Data published in ChEMBL document CHEMBL1125736, “N-[(omega-amino-1-hydroxyalkyl)phenyl]methanesulfonamide derivatives with class III antiarrhythmic activity” (1991).

Assays:
Assay type in all cases: functional
Oryctolagus cuniculus [1] = species on record: Oryctolagus cuniculus; assay: Tested for effective refractory period measured at a pacing rate of 1 Hz in vitro with rabbit heart tissue preparations.
Method in brief: (§1)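 Isolated rabbit heart tissues, all from one heart, each its own baseline; 2 h equilibration, perfusate changed every 15 min, basal stimulation 2 Hz between measurements. Exposed to 10^-7, 10^-6 and 10^-5 M drug, 15 min each; values reported at 10^-5 M as percent change from baseline. Drug solutions prepared daily in glass-distilled water. Force and rate recorded on polygraph.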

Oryctolagus cuniculus [2] = species on record: Oryctolagus cuniculus; assay: Tested for effective refractory period measured at a pacing rate of 3 Hz in vitro with rabbit heart tissue preparations.; set-up: unit: %; method in brief: as §1
Oryctolagus cuniculus [3] = species on record: Oryctolagus cuniculus; assay: Tested for conduction time measured at a pacing rate of 3 Hz in vitro with rabbit heart tissue preparations.; method in brief: as §1
Oryctolagus cuniculus [4] = species on record: Oryctolagus cuniculus; assay: Tested for force of contraction measured in mg at a pacing rate of 2 Hz in vitro with rabbit heart tissue preparations.; method in brief: as §1
Oryctolagus cuniculus [5] = species on record: Oryctolagus cuniculus; assay: Tested for conduction time measured at a pacing rate of 1 Hz in vitro with rabbit heart tissue preparations.; method in brief: as §1
Oryctolagus cuniculus [6] = species on record: Oryctolagus cuniculus; assay: Tested for rate automaticity measured in beats per minute from unpaced right atria of rabbit heart.; method in brief: as §1

SMILES	ERP1 (Oryctolagus cuniculus [1])	ERP3 (Oryctolagus cuniculus [2])	CT3 (Oryctolagus cuniculus [3])	FOC (Oryctolagus cuniculus [4])	CT1 (Oryctolagus cuniculus [5])	Rate (Oryctolagus cuniculus [6])
CCCCCCCCCCN(CC)CCCC(O)c1ccc(NS(C)(=O)=O)cc1 (stereo not drawn)	11.8	16.1	74.3	-23.1	63.2	-11
CCCCCCCN(CC)CC(O)c1ccc(NS(C)(=O)=O)cc1 (stereo not drawn)	22.9	26.2	–	-7	10.2	-38
CCCCCCCN(CC)CCCC(O)c1cccc(NS(C)(=O)=O)c1 (stereo not drawn)	25.2	19	54	-15	21.3	-16
CCCCCCN(CC)CCCC(O)c1ccc(NS(C)(=O)=O)cc1 (stereo not drawn)	12.1	7.8	0	-10.9	-6.5	-16
CS(=O)(=O)Nc1ccc(C(O)CCCN2CCCCCCC2)cc1 (stereo not drawn)	21.4	23.5	-4.7	-5.6	-4.5	-10
CCCCCCCN(CC)CCCC(=O)c1ccc(NS(C)(=O)=O)cc1	6.6	9.4	0.6	-6.7	-2.7	-21
CCCCCCCCN(CC)CCCC(O)c1ccc(NS(C)(=O)=O)cc1 (stereo not drawn)	5.3	4.3	29.8	0.7	17.3	-28
CCCCCCCN(C)CCCC(O)c1ccc(NS(C)(=O)=O)cc1 (stereo not drawn)	16.5	17.2	70	8.5	13	-34
CS(=O)(=O)Nc1ccc(C(O)CCCN2CCCCCC2)cc1 (stereo not drawn)	17.1	18.3	0.2	3.4	1	-11
CCCCCCCN(CC)CCCCc1ccc(NS(C)(=O)=O)cc1	28.3	19.2	140	-24.2	67.2	-27
CCCCCCCNCCCC(O)c1ccc(NS(C)(=O)=O)cc1 (stereo not drawn)	0.4	6.8	8.3	-12.1	-7.4	-25
CCCCCCCN(CC)CCC(O)c1ccc(NS(C)(=O)=O)cc1 (stereo not drawn)	37.5	39.3	40.3	-23	15.7	-35
CCCCCN(CC)CCCC(O)c1ccc(NS(C)(=O)=O)cc1 (stereo not drawn)	20.8	11.6	11.9	17.1	8.6	-20
CC1CCN(CCCC(O)c2ccc(NS(C)(=O)=O)cc2)CC1 (stereo not drawn)	4.5	10.5	-6.5	-1	-2	–
CCCCCCCN(CC)CCCC(O)c1ccc(Cl)cc1.Cl (stereo not drawn)	10.5	14	–	-21	4	-12
CCCCCCC[N+](CC)(CC)CCCCc1ccc(Cl)cc1.O=P([O-])(O)O [CLOFILIUM PHOSPHATE]	3	3.4	-1.4	-10	0	-22
